Most compounds without a hit are left out; they make up all but 2.2% or so of the library.
APP transl inh: inhibitors of APP translation via 5'UTR reporter, primary screen, APP 5'UTR luciferase, SH-SY5Y cells. SH-SY5Y APP 5'UTR-luciferase reporter, luminescence. inhibition, % at 2 µM. AID 1285, 2008. actives 0.82% (n = 190,000);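 active means inhibition above a set limit, derived from the sample mean plus 3 SD, cut at about 45% in these data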
IEC-6 cytotox: cytotoxicity in IEC-6 intestinal epithelial cells, primary screen, cytotoxicity control for KLF5 inhibitor project, cell-based, luminescence | IEC-6 cytotoxicity, luminescence viability | inhibition, % at 5 µM | actives 0.78% (n = 290,000);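 further: 0% = plate median of test compound wells and 100% = cytotoxic reference compound wells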
b-catenin transl: modulators of beta-catenin nuclear translocation, primary screen, imaging, HeLa cells, immunofluorescence, high-content. nuclear translocation activity, % at 5 µM. actives 0.3% (n = 190,000);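 active means nuclear translocation activity above 50% at 5 µM, with a well cell count of 50 or more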;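 further: per-cell ratio of nuclear to cytoplasmic median beta-catenin stain intensity; plate controls were DMSO negative control for no effect and GSK-3 inhibitor IX positive control for full effect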
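Test system: human HeLa cells, native beta-catenin. Compound dosing: 5 µM primary single dose, 0.1% DMSO, 0.02–20 µM confirmation series. Incubation: compound exposure 24 h at 37°C. Detection: beta-catenin immunostaining with DAPI counterstain, 20x imaging, 6 fields/well. Read-out basis: Nuclear/cytoplasmic beta-catenin signal ratio, % activation.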
Ba/F3 V617F tox: reduced viability of JAK2V617F-dependent Ba/F3 cells, primary screen, JAK2V617F inhibitor project, cell-based, Ba/F3 EpoR-JAK2V617F, luminescence. inhibition, % at 5.6 µM. ATP luminescence. actives 1.1% (n = 220,000);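 active means inhibition above the campaign mean plus 3 SD over all tested compounds, cut at about 24% in these data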;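 further: cytokine-independent growth of Ba/F3 cells driven by EpoR plus mutant JAK2; 0% = DMSO-treated cells and 100% = JAK inhibitor I control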
BaF3 tox: parental Ba/F3 cell viability inhibition, counter-screen for JAK2V617F inhibitor project, murine pro-B, CellTiter-Glo luminescence. CellTiter-Glo ATP luminescence. actives 1.1% (n = 220,000). inhibition, % at 5.6 µM;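 active means inhibition above a per-campaign cutoff, the mean inhibition of all tested compounds plus 3 SD, cut at about 27% in these data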;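 further: 0% = DMSO wells and 100% = JAK Inhibitor I control wells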
MT stabilizer: microtubule stabilizers in HeLa cells, primary screen, imaging, high-content imaging. HeLa tubulin immunostaining HCS, 24 h; share of cells brighter than vehicle mean+2SD. % tubulin-high responders, % at 10 µM. actives 0.83% (n = 200,000). AID 2205, 2009;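 active means plate Z-score above 3 for both tubulin-high and condensed-nucleus cell shares, with cell loss under 80%, at 10 µM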;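 further: anti alpha tubulin signal scored within the nucleus-defined area of each cell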
IEC-6 cytotox cf: cytotoxic compounds in IEC-6 epithelial cells, confirmation, cytotoxicity control, cell-based, luminescence; shares compounds with IEC-6 cytotox; actives 63% (n = 1,900); IEC-6 rat intestinal epithelial viability; inhibition, % at 5 µM;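 further: 0% = vehicle and 100% = reference cytotoxic drug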
* marks the source's active call; other numbers are inactive results; nt = no result given. Unless noted, no stated cut-off is given here; in the data, active means inhibition above about 22%; inactive means the rest.

SMILES	APP transl inh	IEC-6 cytotox	b-catenin transl	Ba/F3 V617F tox	BaF3 tox	MT stabilizer	IEC-6 cytotox cf
NCC(=O)Nc1ccc(Cl)cc1C(=O)c1ccc[nH]1	nt	31.0*	0.8	58.3*	37.5*	nt	9.3
CCOc1ccc(C(=O)N/N=C(\c2ccccc2)c2ccccn2)cc1	72.2*	26.2*	2.3	85.9*	79.7*	1.8	68.3*
COc1ccc(C(=O)c2sc(Nc3ccccc3)nc2C)cc1	nt	-2.5	nt	nt	nt	nt	nt
Cc1cc(C)cc(C(=O)NC(CC(N)=O)c2ccc(NCC3CC3)c([N+](=O)[O-])c2)c1 (centres undefined)	nt	6.0	nt	nt	nt	nt	nt
COc1ccc(-c2noc(=O)n2Cc2ccccc2F)cc1	nt	-1.7	nt	nt	nt	nt	nt
CCn1nnc2cc(C(=O)NCC(c3ccccc3OC)N(C)C)ccc21 (centres undefined)	nt	3.9	nt	nt	nt	nt	nt
Cc1c(Cl)cccc1NC(=O)NN1CCN(C)CC1	nt	-2.2	nt	nt	nt	nt	nt
CCN(CC)c1ccc(NC(=O)c2cc(OC)cc(OC)c2)c(C)c1	92.4*	77.7*	nt	78.5*	78.0*	11.0	60.4*
COc1ccc(/C=C/c2cccc[n+]2C)c(O)c1	nt	2.7	nt	nt	nt	nt	nt
COc1ccccc1CNC(=O)COC(=O)Cn1cnc2ccccc21	0.8	-0.9	2.1	0.1	3.4	6.4	nt
Cn1c2ccccc2c(=O)c2ccc(C#Cc3ccc(N)cc3)cc21	nt	36.3*	nt	nt	nt	nt	33.4*
C/C(=N\NC(=O)c1ccc(F)cc1)c1ccccn1	nt	32.5*	nt	nt	nt	nt	98.3*
CC(=O)N(c1ccc(Cl)cc1)c1cn(C(C)=O)c2ccccc12	-15.1	-4.6	-1.3	-0.5	1.8	1.5	nt
CC1=C(C(=O)Nc2ccc(CC(=O)NCc3ccc(OC(C)C)cc3)cc2)SCCO1	nt	82.2*	nt	nt	nt	nt	60.3*
CCOc1ccc2[nH]c3c(N4CCc5ccccc5C4)ncnc3c2c1	nt	40.0*	47.7	4.5	-2.7	nt	90.0*
Cc1ccc(C(=O)NC2CCN(S(=O)(=O)c3ccccc3)CC2)cc1	-10.8	-6.7	0.0	-3.2	4.0	1.8	nt
O=C(c1cc(COc2cccc3cnccc23)on1)N1CCCC(CCCO)C1 (centres undefined)	nt	23.0*	nt	nt	nt	nt	24.9*
c1ccc(CNc2ncnc3c2cnn3Cc2ccccc2)cc1	2.4	27.4*	-0.5	27.0*	33.2*	43.7*	35.0*
CC(=O)N1CCc2c(sc(NC(=O)c3ccc([N+](=O)[O-])o3)c2C#N)C1	62.2*	61.1*	6.8	17.3	31.9*	73.7	62.9*
Nc1ccc2nn(-c3ccc(F)cc3)nc2c1	nt	2.5	nt	nt	nt	nt	nt
CCOc1cnn(-c2ccccc2)c(=O)c1Cl	nt	-1.2	nt	nt	nt	nt	nt
Cn1c(=O)[nH]c(=O)c2c1nc([N+](=O)[O-])n2Cc1ccccc1	nt	38.0*	-1.0	95.2*	76.8*	nt	10.2
O=C(c1c(Cl)nc2sccn12)N1CCN(c2cccc(Cl)c2)CC1	94.1*	63.2*	112.0*	78.3*	75.9*	19.0*	43.7*
CCOc1cccc(OCCCCN2CCOCC2)c1	-18.0	-2.1	0.3	1.9	3.9	5.3	nt
CN(C)CCCN(C(=O)c1ccco1)c1nc2cc3c(cc2s1)OCO3	nt	44.9*	nt	nt	nt	nt	21.0
CN(CC1CCCO1)S(=O)(=O)c1ccc(C(=O)Nc2nc(-c3ccccn3)cs2)cc1 (centres undefined)	74.0*	57.4*	-1.1	70.0*	61.0*	6.7	52.0*
CN1C(=O)/C(=C/C=C2\SCCN2C)SC1=S	-173.5	-1.8	-2.2	-1.8	5.8	2.3	nt
CCCCC(=O)NC(c1ccccc1)c1ccc2cccnc2c1O (centres undefined)	nt	24.0*	nt	nt	nt	nt	53.8*
CCC1=C/C(=C/c2sc3ccccc3[n+]2CC)CC(C)(C)C1	-16.9	-8.2	1.1	1.7	15.5	5.8	nt

High-throughput results: PubChem, several laboratories
